“And” between values parts separate entries of the source, which are not always exact repeats. Identical values can stand only once.
How the values were obtained:
[1] = target: Neuronal acetylcholine receptor; alpha3/beta2 (Rattus norvegicus, UniProt P04757+P12390); assay: Inhibition of rat Nicotinic acetylcholine receptor alpha3-beta2 expressed in Xenopus Oocytes; assay type: cell-based
How it was run: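 Rat nAChR subunit cRNAs (50 nL, 5–50 ng/µL) injected into Xenopus oocytes, kept at 19 °C in ND96 pH 7.4 with gentamycin; two-electrode voltage clamp at −70 mV, 2–10 days post-injection. Peptide added to static bath, 3–10 min before agonist; sub-1 nM also perfused 10–15 min. IC50 from fitted concentration–response curves with Hill slope.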

[2] = target: Neuronal acetylcholine receptor subunit alpha-7 (Rattus norvegicus, UniProt Q05941); assay: Compound was evaluated for inhibition of rat Nicotinic acetylcholine receptor alpha-7 (nAChR) in Xenopus Oocytes; assay type: cell-based
How it was run: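 Rat α7 nAChR cRNA (5–50 ng/µL, 50 nL) injected into Xenopus oocytes kept at 19 °C in ND96 (pH 7.4) plus gentamycin; two-electrode voltage clamp 2–10 days later at −70 mV. Peptide applied once three agonist responses differed <10%, added to static bath and incubated 3–10 min before agonist. IC50 and nH from concentration–response curve fit; 95% confidence intervals.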

[3] = Inhibition ratio of rat alpha 3 beta 2 nicotinic acetylcholine receptor (nAChR) to that of at alpha 7 nicotinic acetylcholine receptor (nAChR)

Chain of Neuronal acetylcholine receptor; alpha3/beta2 (P04757 whole entry, the tested form may be a part): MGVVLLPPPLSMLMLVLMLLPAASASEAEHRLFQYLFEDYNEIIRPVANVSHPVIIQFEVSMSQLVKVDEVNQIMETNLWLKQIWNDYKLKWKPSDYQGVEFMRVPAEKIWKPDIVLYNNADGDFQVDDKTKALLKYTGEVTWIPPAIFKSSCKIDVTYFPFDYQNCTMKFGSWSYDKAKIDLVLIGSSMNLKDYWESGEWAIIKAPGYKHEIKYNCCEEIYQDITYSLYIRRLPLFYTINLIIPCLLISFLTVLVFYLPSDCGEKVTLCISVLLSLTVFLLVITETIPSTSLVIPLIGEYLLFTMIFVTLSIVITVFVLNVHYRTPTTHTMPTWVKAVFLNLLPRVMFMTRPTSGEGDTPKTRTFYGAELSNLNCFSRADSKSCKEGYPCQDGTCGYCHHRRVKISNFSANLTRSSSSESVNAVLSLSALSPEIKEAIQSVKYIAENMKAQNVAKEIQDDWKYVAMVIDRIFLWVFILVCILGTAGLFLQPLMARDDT
Chain of Neuronal acetylcholine receptor; alpha3/beta2 (P12390 whole entry, the tested form may be a part): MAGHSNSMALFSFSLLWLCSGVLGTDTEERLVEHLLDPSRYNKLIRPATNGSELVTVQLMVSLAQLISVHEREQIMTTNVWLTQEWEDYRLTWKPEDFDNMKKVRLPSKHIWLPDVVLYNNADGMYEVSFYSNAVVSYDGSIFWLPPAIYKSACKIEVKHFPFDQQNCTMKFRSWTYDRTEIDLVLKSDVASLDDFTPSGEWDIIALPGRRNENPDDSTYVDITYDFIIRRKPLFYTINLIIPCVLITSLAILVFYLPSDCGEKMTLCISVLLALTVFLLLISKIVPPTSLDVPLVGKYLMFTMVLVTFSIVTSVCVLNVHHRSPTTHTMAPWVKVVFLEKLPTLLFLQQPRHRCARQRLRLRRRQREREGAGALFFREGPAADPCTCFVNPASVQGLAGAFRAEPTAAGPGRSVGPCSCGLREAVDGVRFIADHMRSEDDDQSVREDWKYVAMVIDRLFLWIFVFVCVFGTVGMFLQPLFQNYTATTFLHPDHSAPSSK
Chain of Neuronal acetylcholine receptor subunit alpha-7 (Q05941 whole entry): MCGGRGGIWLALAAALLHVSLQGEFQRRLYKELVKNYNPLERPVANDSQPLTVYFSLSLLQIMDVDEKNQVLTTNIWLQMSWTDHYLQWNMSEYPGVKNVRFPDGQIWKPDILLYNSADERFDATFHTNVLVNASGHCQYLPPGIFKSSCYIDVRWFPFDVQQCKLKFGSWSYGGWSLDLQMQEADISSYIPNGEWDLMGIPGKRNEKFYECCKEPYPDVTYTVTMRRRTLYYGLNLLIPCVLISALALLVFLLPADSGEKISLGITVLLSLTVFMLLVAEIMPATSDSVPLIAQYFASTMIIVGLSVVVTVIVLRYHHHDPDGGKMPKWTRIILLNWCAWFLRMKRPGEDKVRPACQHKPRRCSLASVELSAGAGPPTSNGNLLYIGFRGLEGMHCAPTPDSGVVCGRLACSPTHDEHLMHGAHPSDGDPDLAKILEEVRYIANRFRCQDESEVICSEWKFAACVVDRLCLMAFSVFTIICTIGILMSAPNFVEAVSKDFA

Row | SMILES | IC50 [1] | IC50 [2] [nM] | Ratio [3]
1 | CC[C@H](C)[C@H](NC(=O)[C@H](Cc1c[nH]cn1)NC(=O)[C@H](CCC(N)=O)NC(=O)[C@H](CC(N)=O)NC(=O)[C@H](CC(N)=O)NC(=O)CNC(=O)[C@H](C)NC(=O)[C@H](CS)NC(=O)[C@H](C)NC(=O)[C@@H]1CCCN1C(=O)[C@H](Cc1c[nH]cn1)NC(=O)[C@H](CO)NC(=O)[C@H](CS)NC(=O)[C@H](CS)NC(=O)CN)C(=O)N[C@@H](CS)C(N)=O | 1.1 nM | – | –
2 | C[C@H](NC(=O)[C@H](CS)NC(=O)[C@H](C)NC(=O)[C@H]1CCCN1C(=O)[C@H](CC1=CNCN1)NC(=O)[C@H](CO)NC(=O)[C@H](CS)NC(=O)[C@H](CS)NC(=O)CN)C(=O)N[C@@H](CC(N)=O)C(=O)N[C@@H](CC(N)=O)C(=O)N[C@@H](CCC(N)=O)C(=O)N[C@@H](CC(=O)O)C(=O)N[C@@H](Cc1ccc(O)cc1)C(=O)N[C@@H](CS)C(N)=O | 0.17 nM | – | –
3 | C[C@H](NC(=O)[C@H](C)NC(=O)[C@H](CS)NC(=O)[C@H](C)NC(=O)[C@H]1CCCN1C(=O)[C@H](Cc1cnc[nH]1)NC(=O)[C@H](CO)NC(=O)[C@H](CS)NC(=O)[C@H](CS)NC(=O)CNC(=O)CN)C(=O)N[C@@H](CC(N)=O)C(=O)N[C@@H](CC(N)=O)C(=O)N[C@@H](CCC(N)=O)C(=O)N[C@@H](CC(=O)O)C(=O)N[C@@H](Cc1ccc(OS(=O)(=O)O)cc1)C(=O)N[C@@H](CS)C(N)=O | 0.64 nM | – | –
4 | C[C@H](NC(=O)[C@H](C)NC(=O)[C@H](CS)NC(=O)[C@H](C)NC(=O)[C@H]1CCCN1C(=O)[C@H](Cc1cnc[nH]1)NC(=O)[C@H](CO)NC(=O)[C@H](CS)NC(=O)[C@H](CS)NC(=O)CNC(=O)CN)C(=O)N[C@@H](CC(N)=O)C(=O)N[C@@H](CC(N)=O)C(=O)N[C@@H](CCC(N)=O)C(=O)N[C@@H](CC(=O)O)C(=O)N[C@@H](Cc1ccc(O)cc1)C(=O)N[C@@H](CS)C(=O)O | 0.54 nM | – | –
5 | C[C@H](NC(=O)[C@H](C)NC(=O)[C@H](CS)NC(=O)[C@H](C)NC(=O)[C@H]1CCCN1C(=O)[C@H](Cc1c[nH]cn1)NC(=O)[C@H](CO)NC(=O)[C@H](CS)NC(=O)[C@H](CS)NC(=O)CNC(=O)CN)C(=O)N[C@@H](CC(N)=O)C(=O)N[C@@H](CC(N)=O)C(=O)N[C@@H](CCC(N)=O)C(=O)N[C@@H](CC(=O)O)C(=O)N[C@@H](Cc1ccc(O)cc1)C(=O)N[C@@H](CS)C(N)=O | 0.28 nM and 0.3 nM | 76 | 0.004
6 | C[C@H](NC(=O)[C@H](C)NC(=O)[C@H](CS)NC(=O)[C@H](C)NC(=O)[C@H]1CCCN1C(=O)[C@H](Cc1cnc[nH]1)NC(=O)[C@H](CO)NC(=O)[C@H](CS)NC(=O)[C@@H](N)CS)C(=O)N[C@@H](CC(N)=O)C(=O)N[C@@H](CC(N)=O)C(=O)N[C@@H](CCC(N)=O)C(=O)N[C@@H](CC(=O)O)C(=O)N[C@@H](Cc1ccc(O)cc1)C(=O)N[C@@H](CS)C(N)=O | 5.84 nM | – | –
7 | CC(C)C[C@H](NC(=O)[C@H](CC(N)=O)NC(=O)[C@H](CO)NC(=O)[C@H](Cc1c[nH]cn1)NC(=O)[C@H](CCC(=O)O)NC(=O)[C@H](CC(C)C)NC(=O)[C@H](Cc1c[nH]cn1)NC(=O)[C@H](CS)NC(=O)[C@@H](NC(=O)[C@@H]1CCCN1C(=O)[C@H](CC(N)=O)NC(=O)[C@H](CO)NC(=O)[C@H](CS)NC(=O)[C@H](CS)NC(=O)CN)C(C)C)C(=O)N[C@@H](CS)C(N)=O | – | – | 0.0025
8 | C[C@H](NC(=O)[C@H](C)NC(=O)[C@H](CS)NC(=O)[C@H](C)NC(=O)[C@H]1CCCN1C(=O)[C@H](Cc1c[nH]cn1)NC(=O)[C@H](CO)NC(=O)[C@H](CS)NC(=O)[C@H](CS)NC(=O)CNC(=O)CNC(=O)CN)C(=O)N[C@@H](CC(N)=O)C(=O)N[C@@H](CC(N)=O)C(=O)N[C@@H](CCC(N)=O)C(=O)N[C@@H](CC(=O)O)C(=O)N[C@@H](Cc1ccc(O)cc1)C(=O)N[C@@H](CS)C(N)=O | 0.2 nM | – | –
9 | CC(C)C[C@H](NC(=O)[C@H](CC(N)=O)NC(=O)[C@H](CO)NC(=O)[C@H](Cc1cnc[nH]1)NC(=O)[C@H](CCC(=O)O)NC(=O)[C@H](CC(C)C)NC(=O)[C@H](Cc1cnc[nH]1)NC(=O)[C@H](CS)NC(=O)[C@@H](NC(=O)[C@@H]1CCCN1C(=O)[C@H](CC(N)=O)NC(=O)[C@H](CO)NC(=O)[C@H](CS)NC(=O)[C@H](CS)NC(=O)CN)C(C)C)C(=O)N[C@@H](CS)C(N)=O | 0.5 nM | – | –
